Laboratory results taken from ChEMBL document CHEMBL3525979, “Combined contributions of impaired hepatic CYP2C11 and intestinal breast cancer resistance protein activities and expression to increased oral glibenclamide exposure in rats with streptozotocin-induced diabetes mellitus” (Drug Metab Dispos, 2012).

What was measured:
[1] = AUC (0 to t) in Sprague-Dawley rat model of streptozotocin-induced diabetes mellitus at 10 mg/kg, po by HPLC method; type: ADME, organism-based; set-up: dose 10 mg/kg, route oral; conditions: in vivo
Procedure, shortened: (§1)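 Sprague-Dawley rats: diabetes induced by STZ 65 mg/kg i.p. in citrate buffer pH 4.5 (fasting glucose >11.1 mM at day 7). Insulin group received protamine zinc insulin 5 U/kg s.c. twice daily for 4 weeks. On day 35, overnight-fasted rats got GLB 10 mg/kg orally in 0.5% CMC-Na. Plasma GLB measured by HPLC with fluorescence detection (ex 308/em 360 nm). Non-compartmental analysis; n=6-7.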

[2] = Half life in streptozotocin-induced diabetes mellitus Sprague-Dawley rat liver microsomes at 4 uM after 60 mins; type: ADME
Procedure, shortened: (§2)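 Liver microsomes (0.5 mg/mL protein) from control, STZ-diabetic or insulin-treated diabetic rats, 0.01 M phosphate buffer pH 7.4, 4 μM GLB (methanol <1%); 5 min preincubation at 37 °C, started with NADPH regenerating system. Stopped with 1 M HCl at 0, 5, 15, 30, 45, 60 min. GLB depletion measured by HPLC-fluorescence. AUC by linear trapezoid; Clapp = initial dose/AUC0-t; t1/2 = 0.693/terminal slope. Triplicate incubations; 4-5 rats.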

[3] = Mean residence time in Sprague-Dawley rat model of streptozotocin-induced diabetes mellitus at 10 mg/kg, po by HPLC method; type: ADME, organism-based; set-up: dose 10 mg/kg, route oral; conditions: in vivo; procedure, shortened: as §1
[4] = test system: Jejunum; experiment: Drug absorption in streptozotocin-induced diabetes mellitus Sprague-Dawley rat jejunum at 10 ug/ml after 120 mins of in situ single-pass perfusion relative to normal rat; type: ADME, tissue-based; conditions: in vivo, 2 h
Procedure, shortened: (§3)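 In situ single-pass jejunal perfusion in anaesthetized control and STZ-diabetic rats. The segment was preperfused with 0.9% saline at 0.2 mL/min, 37 °C, for 20 min, then perfused with K-H buffer containing GLB 10 μg/mL. Effluent was collected at 15-min intervals after a 30-min steady state. Cumulative absorption was calculated from GLB loss (HPLC); n=5.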

[5] = Apparent oral volume of distribution in Sprague-Dawley rat model of streptozotocin-induced diabetes mellitus at 10 mg/kg, po by HPLC method; type: ADME, organism-based; set-up: dose 10 mg/kg, route oral; conditions: in vivo; procedure, shortened: as §1
[6] = Terminal elimination half life in insulin treated Sprague-Dawley rat model of streptozotocin-induced diabetes mellitus at 10 mg/kg, po by HPLC method; type: ADME, organism-based; set-up: dose 10 mg/kg, route oral; conditions: in vivo, read-out: beta t1/2 (converted)
Procedure, shortened: (§4)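 Rats given STZ 65 mg/kg i.p. in citrate buffer pH 4.5 (controls got buffer); diabetic if fasting glucose >11.1 mM at day 7; insulin group got protamine zinc insulin 5 U/kg s.c. twice daily for 4 weeks. On day 35, overnight-fasted rats dosed orally with 10 mg/kg in 0.5% CMC-Na; plasma by ethyl acetate extraction, HPLC fluorescence (ex 308/em 360 nm); non-compartmental analysis; n=6-7, mean ± S.D.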

[7] = AUC (0 to 60 mins) in streptozotocin-induced diabetes mellitus Sprague-Dawley rat liver microsomes at 4 uM after 60 mins; type: ADME; set-up: dose 4 uM, time < 1 hr; procedure, shortened: as §2
[8] = Cmax in normal Sprague-Dawley rat at 10 mg/kg, po by HPLC method; type: ADME, organism-based; set-up: dose 10 mg/kg, route oral; conditions: in vivo; procedure, shortened: as §1
[9] = AUC (0 to t) in insulin treated Sprague-Dawley rat model of streptozotocin-induced diabetes mellitus at 10 mg/kg, po by HPLC method; type: ADME, organism-based; set-up: dose 10 mg/kg, route oral; conditions: in vivo; procedure, shortened: as §1
[10] = Cmax in Sprague-Dawley rat model of streptozotocin-induced diabetes mellitus at 10 mg/kg, po by HPLC method; type: ADME, organism-based; set-up: dose 10 mg/kg, route oral; conditions: in vivo; procedure, shortened: as §1
[11] = Tmax in normal Sprague-Dawley rat at 10 mg/kg, po by HPLC method; type: ADME, organism-based; set-up: dose 10 mg/kg, route oral; conditions: in vivo; procedure, shortened: as §4
[12] = Oral clearance in normal Sprague-Dawley rat at 10 mg/kg, po by HPLC method; type: ADME, organism-based; set-up: dose 10 mg/kg, route oral; conditions: in vivo; procedure, shortened: as §4
[13] = AUC (0 to infinity) in normal Sprague-Dawley rat at 10 mg/kg, po by HPLC method; type: ADME, organism-based; set-up: time infinity, dose 10 mg/kg, route oral; conditions: plasma; procedure, shortened: as §1
[14] = test system: Jejunum; experiment: Drug absorption in streptozotocin-induced diabetes mellitus Sprague-Dawley rat jejunum at 10 ug/ml after 30 mins of in situ single-pass perfusion relative to normal rat; type: ADME, tissue-based; conditions: in vivo, 0.5 h; procedure, shortened: as §3
[15] = Terminal elimination half life in Sprague-Dawley rat model of streptozotocin-induced diabetes mellitus at 10 mg/kg, po by HPLC method; type: ADME, organism-based; set-up: dose 10 mg/kg, route oral; conditions: in vivo, read-out: beta t1/2 (converted); procedure, shortened: as §4
[16] = test system: Jejunum; experiment: Drug absorption in normal Sprague-Dawley rat jejunum assessed as 200 uM BCRP inhibitor novobiocin-mediated increase in apparent effective permeability at 10 ug/ml measured at 45 mins of perfusion; type: ADME, tissue-based; set-up: scale not given: the % may be the effect or the level left; conditions: 0.75 h
Procedure, shortened: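 Normal rats underwent in situ single-pass jejunal perfusion: saline preperfusion at 0.2 mL/min, 37 °C, for 20 min, then K-H buffer with GLB 10 μg/mL with or without novobiocin 50 or 200 μM. Effluent was collected every 15 min. Peff (cm/min) was calculated from GLB loss and the absorptive area of the segment; n=5.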

[17] = test system: Liver microsome; experiment: Drug metabolism in insulin treated streptozotocin-induced diabetes mellitus Sprague-Dawley rat liver microsomes assessed as compound level at 4 uM after 60 mins (reference value: 2.06 +/- 0.27 ug/ml); type: ADME; conditions: 1 h
[18] = Cmax in insulin treated Sprague-Dawley rat model of streptozotocin-induced diabetes mellitus at 10 mg/kg, po by HPLC method; type: ADME, organism-based; set-up: dose 10 mg/kg, route oral; conditions: in vivo; procedure, shortened: as §1
[19] = Tmax in Sprague-Dawley rat model of streptozotocin-induced diabetes mellitus at 10 mg/kg, po by HPLC method; type: ADME, organism-based; set-up: dose 10 mg/kg, route oral; conditions: in vivo; procedure, shortened: as §4
[20] = test system: Liver microsome; experiment: Drug metabolism in normal Sprague-Dawley rat liver microsomes assessed as compound level at 4 uM after 60 mins (reference value: 2.06 +/- 0.12 ug/ml); type: ADME; conditions: 1 h
[21] = AUC (0 to 60 mins) in normal Sprague-Dawley rat liver microsomes at 4 uM after 60 mins; type: ADME; set-up: time < 1 hr, dose 4 uM; procedure, shortened: as §2
[22] = AUC (0 to t) in normal Sprague-Dawley rat at 10 mg/kg, po by HPLC method; type: ADME, organism-based; set-up: dose 10 mg/kg, route oral; conditions: plasma; procedure, shortened: as §1
[23] = Drug excretion in urine of insulin treated Sprague-Dawley rat model of streptozotocin-induced diabetes mellitus at 10 mg/kg, po by HPLC method; type: ADME, organism-based; set-up: dose 10 mg/kg, route oral; conditions: read-out: Drug excretion
Procedure, shortened: (§5)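 STZ-diabetic (65 mg/kg i.p.), insulin-treated or control rats were dosed with GLB 10 mg/kg orally on day 35 after overnight fast. Urine and feces were collected in metabolic cages at 6-h intervals to 36 h. For bile, the common bile duct was cannulated under pentobarbital and bile collected to 12 h. GLB measured by HPLC-fluorescence and expressed as % of dose.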

[24] = Drug excretion in bile of Sprague-Dawley rat model of streptozotocin-induced diabetes mellitus at 10 mg/kg, po by HPLC method; type: ADME, organism-based; set-up: dose 10 mg/kg, route oral; conditions: read-out: Drug excretion; procedure, shortened: as §5
[25] = Drug excretion in normal Sprague-Dawley rat bile at 10 mg/kg, po by HPLC method; type: ADME, organism-based; set-up: dose 10 mg/kg, route oral; conditions: read-out: Drug excretion; procedure, shortened: as §5

Q: With `COc1ccc(Cl)cc1C(=O)NCCc1ccc(S(=O)(=O)NC(=O)NC2CCCCC2)cc1` [GLYBURIDE] as the compound, how does the AUC(0-t) [1] read?
A: 13300 ng·h/mL

Q: And the half-life at 4 µM [2]?
A: 0.526 h

Q: And the MRT [3]?
A: 9.28 h

Q: What about the Drug absorption [4] of the same compound?
A: 42%

Q: And the Vd/F [5]?
A: 6.36 L/kg

Q: And the half-life [6]?
A: 8.18 h

Q: And the AUC(0-t) at 1 h, 4 µM [7]?
A: 916 ng·h/mL

Q: And the Cmax [8]?
A: 350 ng/mL

Q: What about the AUC(0-t) [9] of the same compound?
A: 2380 ng·h/mL

Q: What about the Cmax [10] of the same compound?
A: 1250 ng/mL

Q: And the Tmax [11]?
A: 1.5 h

Q: And the CL/F [12]?
A: 65.5 mL/min/kg

Q: And the AUC(0-inf) [13]?
A: 2610 ng·h/mL

Q: And the Drug absorption [14]?
A: 35%

Q: What about the half-life [15] of the same compound?
A: 5.11 h

Q: What about the Activity [16] of the same compound?
A: 25%

Q: And the Drug uptake [17]?
A: 0.09 µg/mL

Q: And the Cmax [18]?
A: 250 ng/mL

Q: And the Tmax [19]?
A: 7.2 h

Q: What about the Drug uptake [20] of the same compound?
A: 0.07 µg/mL

Q: What about the AUC(0-t) at 1 h, 4 µM [21] of the same compound?
A: 307 ng·h/mL

Q: And the AUC(0-t) [22]?
A: 2350 ng·h/mL

Q: What about the dose excreted [23] of the same compound?
A: 0.019%

Q: And the dose excreted [24]?
A: 0.097%

Q: And the dose excreted [25]?
A: 0.01%
